From PubChem
Jurkat NFkB inh: lowers PMA/ionomycin-induced NF-kB signal in Jurkat cells; PMA/ionomycin-induced NF-kB luciferase reporter, luminescence; inhibition, % at 4 µM; actives 0.53% (n = 330,000); in the data active = inhibition above about 50%
UPR CHOP act: apoptotic UPR (CHOP) activation; actives 0.34% (n = 330,000); activation, % at 10 µM; CHO-CHOP luciferase reporter, luminescence; percent of tunicamycin response over DMSO baseline;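 active = at 10 µM dose, activation of 40% or more, normalized to positive control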
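assay system = CHO CHOP reporter cells | amount = 500 CHO-CHOP cells per well | buffer or medium = F12 with 10% FBS | incubation = 16-18 h cell attachment, then 6 h compound exposure, 37 °C | detection = luminescence read with Steady-Glo | read-out = percent activation relative to tunicamycin control | controls = tunicamycin high control, DMSO low control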
Gli-Sufu antag: blocks Gli-Sufu signaling in a luciferase reporter | Sufu-KO-LIGHT fibroblasts, Gli luciferase reporter luminescence | inhibition, % at 5 µM | actives 0.74% (n = 340,000) | AID 588413;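 active = inhibition above about 55%, limit read from the data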
697 NFkB inh: inhibitors of the PMA/ionomycin-induced NF-kB reporter in 697 B cells | 697 B-cell NF-kB luciferase reporter, 16 h | inhibition, % at 4 µM | actives 0.33% (n = 330,000) | AID 435022; in the data active = inhibition above about 35%
CHOP inhibitor: CHOP inhibition in unfolded protein response; actives 3.8% (n = 220,000); inhibition, % at 10 µM; CHO-K1 CHOP-promoter luciferase, tunicamycin-induced, 15-18 h;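 active = compounds that reduced the stress-induced luciferase reporter signal by more than about 70% of percent inhibition, limit read from the data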
XBP1 UPR activ: activators of adaptive arm of unfolded protein response (XBP1) | CHO-XBP1 luciferase reporter, IRE1-XBP1 UPR activation, luminescence; percent of tunicamycin response, DMSO as zero | activation, % at 20 µM | actives 0.33% (n = 330,000) | AID 463104;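 active = versus positive control, 20 µM dose yields 30% or more activation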
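Material: CHO cell line with stable XBP1 luciferase reporter; buffer or medium: F12 medium containing 10% fetal bovine serum; compound: single point, 20 µM final compound, 1% DMSO; incubation: 6 h treatment, 37 °C; measured by: glow luminescence from Steady-Glo reagent; evaluation: activation, % of tunicamycin; control set: tunicamycin high, DMSO low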
Jurkat NFkB conf: inhibitors of the PMA/ionomycin-induced NF-kB reporter in Jurkat cells, retest; shares compounds with Jurkat NFkB inh; Jurkat NF-kB luciferase, 16 h; inhibition, % at 4 µM; actives 27% (n = 2,700);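 active = inhibition reaching about 45% at 4 µM in either replicate, limit read from the data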
Each line names hits and unclear results; the compound was inactive in the other large screens (follow-up assays come after a bar, where shown). In the library only some 3.9% were active in any assay of this set; here they are far more common.

CC(C)N=c1cc2n(-c3ccc(Cl)cc3)c3ccccc3nc-2cc1Nc1ccc(Cl)cc1	Jurkat NFkB inh 73 (no result: CHOP inhibitor) | Jurkat NFkB conf inactive
COc1ccc(Br)cc1/C(C)=N/NC1=NCCN1	Jurkat NFkB inh 67 | Jurkat NFkB conf inactive
Cc1no[n+]([O-])c1COc1ccc(/C=N/n2nnnc2N)cc1	Jurkat NFkB inh 50 | Jurkat NFkB conf inactive
O=C(NC12CC3CC(CC(C3)C1)C2)c1ccc(-c2ccccc2Cl)o1	none | Jurkat NFkB conf inactive
CCOc1ccc(N2C(=O)CC(N3CCN(C4CCc5ccccc5C4)CC3)C2=O)cc1 (configuration not stated)	none
O=C1[C@H]2C(c3ccccc3)=NN(c3ccccc3)[C@H]2C(=O)N1c1ccccc1	none
O=C(CSc1nc2c(cnn2-c2ccccc2)c(=O)[nH]1)N1CCCCC1	none
c1ccc(-c2cn3c(n2)-c2ccccc2C3)cc1	none | Jurkat NFkB conf inactive
COc1cc(NC(=O)c2csc(N)n2)cc(C(=O)Nc2cccc(C(F)(F)F)c2)c1	Jurkat NFkB inh 63.8, CHOP inhibitor 79.4 | Jurkat NFkB conf inactive
CCN(Cc1ccccc1)S(=O)(=O)c1ccc(C(=O)N(CCCN(C)C)c2nc3cc(C)cc(C)c3s2)cc1	none (no result: CHOP inhibitor)
C#Cc1ccc([C@@H]2C=C(C(=O)N3CCN(Cc4ccccc4)CC3)O[C@H](OCCCCO)C2)cc1	Jurkat NFkB inh 80 (no result: Gli-Sufu antag) | Jurkat NFkB conf inactive
Cc1c(C)c2cccnc2c2ncccc12	Jurkat NFkB inh 78.3, Gli-Sufu antag 91.6 (no result: CHOP inhibitor) | Jurkat NFkB conf 83.7
COc1cc(/C=N/N2CCCCC2)cc([N+](=O)[O-])c1O	none (no result: CHOP inhibitor)
CCOc1ccc(C(=O)CCC(=O)N2CCN(c3ncccn3)CC2)cc1	none (no result: CHOP inhibitor)
COc1cc(C(=O)OCC(=O)Nc2sccc2C(N)=O)cc(OC)c1OC	Jurkat NFkB inh 54 | Jurkat NFkB conf inactive
CC(=O)O/N=C(/c1nonc1N)N1CCN(c2ccc([N+](=O)[O-])cc2Cl)CC1	none
CC(=C/c1ccccc1)/C=N/NC(=O)c1cccs1	none | Jurkat NFkB conf inactive
C=CCNC(=O)c1cc(-c2ccc(Br)cc2)on1	none | Jurkat NFkB conf inactive
O=C(CCCCCCCC(=O)N1CCCCCC1)N1CCCCCC1	none (no result: Jurkat NFkB inh, UPR CHOP act, 697 NFkB inh, CHOP inhibitor, XBP1 UPR activ)
CCOC(=O)Cc1cc(=O)[nH]n(-c2ccccc2)c1=O	none (no result: Jurkat NFkB inh, UPR CHOP act, 697 NFkB inh, CHOP inhibitor, XBP1 UPR activ)
CCOc1ccc2c(c1)OC(c1ccc(OC)cc1)(C(F)(F)F)NC2=O (configuration not stated)	Jurkat NFkB inh 56.6 | Jurkat NFkB conf inactive
Cc1ccc(S(=O)(=O)N(C(=O)c2ccncc2)c2ccc(OC(=O)c3ccncc3)c3ccccc23)cc1	none
O=C(NNC(=O)c1cccs1)c1ccc(Cl)nc1	none (no result: CHOP inhibitor)
CC1(c2ccc(OC(F)F)cc2)NC(=O)N(CC(=O)c2ccc3c(c2)OCO3)C1=O (configuration not stated)	none (no result: CHOP inhibitor)
COc1ccc(-c2nnc(SCC(=O)Nc3ccccc3OC)o2)cc1	none | Jurkat NFkB conf inactive
Cc1ccc(-c2nc3ccc(Cl)cc3n2OC(C)C(=O)O)cc1 (configuration not stated)	none | Jurkat NFkB conf inactive
Cc1cccc(C)c1OCCNC(=O)C(=O)NCc1ccco1	Jurkat NFkB inh 67 | Jurkat NFkB conf inactive
CCCc1nc(C)cc(N2CCN(c3ccccc3)CC2)n1	none (no result: Gli-Sufu antag, CHOP inhibitor)
CCOc1ccc(N(C)S(=O)(=O)c2ccc(-c3cc(C)no3)s2)cc1	Jurkat NFkB inh 58 (no result: CHOP inhibitor) | Jurkat NFkB conf 52
O=C(Nc1ccc(Br)cn1)c1cccc2c1-c1ccccc1C2=O	Jurkat NFkB inh 61 | Jurkat NFkB conf inactive
COc1ccc(CNC(=O)C(C)n2ccc3cc(S(=O)(=O)N4CCCCCC4)ccc32)cc1 (configuration not stated)	none (no result: CHOP inhibitor)
CC1CN(S(=O)(=O)c2cccc(C(=O)NCCC3=CCCCC3)c2)CC(C)O1 (configuration not stated)	none (no result: CHOP inhibitor)
Cc1cccc(N2CCN(C(=O)COc3cc4oc(=O)cc(C)c4cc3Cl)CC2)c1C	Jurkat NFkB inh 54.2 (no result: CHOP inhibitor) | Jurkat NFkB conf inactive
CCOC(=O)c1c(NC(=O)COC(=O)c2ccc(C)s2)sc2c1CC(C)(C)NC2(C)C	none (no result: CHOP inhibitor)
CSc1nnc(-c2sc3cc(C(F)(F)F)cnc3c2-c2ccccc2)n1C	Jurkat NFkB inh 56 | Jurkat NFkB conf inactive
COc1ccc(N2CC(C(=O)N/N=C/c3ccc(C)cc3)CC2=O)cc1 (configuration not stated)	Jurkat NFkB inh 55.4 | Jurkat NFkB conf inactive
O=C(CSc1nc(C(F)(F)F)cc(=O)[nH]1)NCc1ccc2c(c1)OCO2	none (no result: CHOP inhibitor)
